Assay results as given in ChEMBL document CHEMBL1136990, “Design of HIV-1 protease inhibitors with pyrrolidinones and oxazolidinones as novel P1'-ligands to enhance backbone-binding interactions with protease: synthesis, biological evaluation, and protein-ligand X-ray studies” (J Med Chem, 2009).

Experiments:
[1] = test system: Human immunodeficiency virus 1; assay: Antiviral activity against multidrug-resistant HIV1 isolate C infected in PHA-stimulated PBMC assessed as inhibition of p24 […] protein; type: functional, organism-based; details: Human immunodeficiency virus 1, isolate C
How it was run: (§1)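 Clinical HIV-1 isolates were tested in PHA-stimulated peripheral blood mononuclear cells as targets, with inhibition of p24 Gag protein production as the end point. Each value was determined in duplicate or triplicate and derived from three independent experiments.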

[2] = test system: Human immunodeficiency virus 1; assay: Ratio of EC50 for multidrug-resistant HIV1 isolate G to EC50 for wild type HIV1 isolate ERS104pre; type: functional
How it was run: (§2)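 Fold change is the EC50 against each multidrug-resistant isolate divided by the EC50 against HIV-1ERS104pre. EC50s came from PHA-stimulated PBMC with a p24 Gag production end point, run in duplicate or triplicate across three independent experiments.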

[3] = test system: Human immunodeficiency virus 1; assay: Ratio of EC50 for multidrug-resistant HIV1 isolate MM to EC50 for wild type HIV1 isolate ERS104pre; type: functional; how it was run: as §2
[4] = test system: Human immunodeficiency virus 1; assay: Antiviral activity against multidrug-resistant HIV1 isolate G infected in PHA-stimulated PBMC assessed as inhibition of p24 […] protein; type: functional, organism-based; details: Human immunodeficiency virus 1, isolate G; how it was run: as §1
[5] = test system: Human immunodeficiency virus 1; assay: Antiviral activity against multidrug-resistant HIV1 isolate TM infected in PHA-stimulated PBMC assessed as inhibition of p24 […] protein; type: functional, organism-based; details: Human immunodeficiency virus 1, isolate TM; how it was run: as §1
[6] = test system: Human immunodeficiency virus 1; assay: Antiviral activity against wild type HIV1 isolate ERS104pre infected in PHA-stimulated PBMC assessed as inhibition of p24 […] protein; type: functional, organism-based; details: Human immunodeficiency virus 1, isolate ERS104pre; how it was run: as §1
[7] = test system: Human immunodeficiency virus 1; assay: Ratio of EC50 for multidrug-resistant HIV1 isolate C to EC50 for wild type HIV1 isolate ERS104pre; type: functional; how it was run: as §2
[8] = test system: Human immunodeficiency virus 1; assay: Ratio of EC50 for multidrug-resistant HIV1 isolate TM to EC50 for wild type HIV1 isolate ERS104pre; type: functional; how it was run: as §2
[9] = test system: Human immunodeficiency virus 1; assay: Antiviral activity against multidrug-resistant HIV1 isolate MM infected in PHA-stimulated PBMC assessed as inhibition of p24 […] protein; type: functional, organism-based; details: Human immunodeficiency virus 1, isolate MM; how it was run: as §1
[10] = Inhibition of HIV protease by fluorescence energy transfer assay; design: species or system Human immunodeficiency virus
[11] = test system: Human immunodeficiency virus 1; assay: Antiviral activity against HIV1 LAI in human MT2 cells by MTT assay; type: functional, organism-based; details: Human immunodeficiency virus 1, LAI
[12] = test system: Human immunodeficiency virus 1; assay: Antiviral activity against amprenavir-resistant HIV1 NL4-3; type: functional, organism-based; details: Human immunodeficiency virus 1, NL4-3
[13] = test system: Human immunodeficiency virus 1; assay: Antiviral activity against ritonavir-resistant HIV1 NL4-3; type: functional, organism-based; details: Human immunodeficiency virus 1, NL4-3
[14] = test system: Human immunodeficiency virus 1; assay: Antiviral activity against atazanavir-resistant HIV1 NL4-3; type: functional, organism-based; details: Human immunodeficiency virus 1, NL4-3
[15] = test system: Human immunodeficiency virus 1; assay: Antiviral activity against nelfinavir-resistant HIV1 NL4-3; type: functional, organism-based; details: Human immunodeficiency virus 1, NL4-3
[16] = test system: Human immunodeficiency virus 1; assay: Antiviral activity against lopinavir-resistant HIV1 NL4-3; type: functional, organism-based; details: Human immunodeficiency virus 1, NL4-3
[17] = test system: Human immunodeficiency virus 1; assay: Antiviral activity against saquinavir-resistant HIV1 NL4-3; type: functional, organism-based; details: Human immunodeficiency virus 1, NL4-3
[18] = test system: Human immunodeficiency virus 1; assay: Antiviral activity against indinavir-resistant HIV1 NL4-3; type: functional, organism-based; details: Human immunodeficiency virus 1, NL4-3

Compound: CC(C)CN(C[C@@H](O)[C@H](Cc1ccccc1)NC(=O)O[C@H]1CCOC1)S(=O)(=O)c1ccc(N)cc1
- EC50 [1]: 350 nM
- Ratio EC50 [2]: 13
- Ratio EC50 [3]: 13
- EC50 [4]: 330 nM
- EC50 [5]: 250 nM
- EC50 [6]: 25 nM
- Ratio EC50 [7]: 14
- Ratio EC50 [8]: 10
- EC50 [9]: 320 nM

Compound: Nc1ccc(S(=O)(=O)N(C[C@@H]2CCC(=O)N2)C[C@@H](O)[C@H](Cc2ccccc2)NC(=O)O[C@H]2CO[C@H]3OCC[C@H]32)cc1
- Ki [10]: 0.28 nM

Compound: Nc1ccc(S(=O)(=O)N(C[C@@H]2COC(=O)N2)C[C@@H](O)[C@H](Cc2ccccc2)NC(=O)O[C@H]2CO[C@H]3OCC[C@H]32)cc1
- Ki [10]: 0.31 nM

Compound: Nc1ccc(S(=O)(=O)N(C[C@H]2CCC(=O)N2)C[C@@H](O)[C@H](Cc2ccccc2)NC(=O)O[C@@H]2C[C@@H]3CCO[C@@H]3C2)cc1
- Ki [10]: 0.31 nM
- IC50 [11]: 600 nM

Compound: COc1ccc(S(=O)(=O)N(C[C@H]2COC(=O)N2)C[C@@H](O)[C@H](Cc2ccccc2)NC(=O)O[C@H]2CO[C@H]3OCC[C@H]32)cc1
- Ki [10]: 0.035 nM
- IC50 [11]: 310 nM

Compound: Nc1ccc(S(=O)(=O)N(C[C@H]2CCC(=O)N2)C[C@@H](O)[C@H](Cc2ccccc2)NC(=O)O[C@H]2CO[C@H]3OCC[C@H]32)cc1
- Ki [10]: 0.85 nM
- IC50 [11]: > 1000 nM

Compound: COc1ccc(S(=O)(=O)N(C[C@H]2CCC(=O)N2)C[C@@H](O)[C@H](Cc2ccccc2)NC(=O)O[C@@H]2C[C@@H]3CCO[C@@H]3C2)cc1
- EC50 [1]: 23 nM
- Ratio EC50 [2]: 1
- Ratio EC50 [3]: 2
- EC50 [12]: 36 nM
- EC50 [4]: 27 nM
- EC50 [5]: 29 nM
- IC50 [11]: 26 nM
- EC50 [13]: 36 nM
- EC50 [14]: 36 nM
- EC50 [15]: 36 nM
- EC50 [6]: 28 nM
- Ratio EC50 [7]: 1
- Ratio EC50 [8]: 1
- EC50 [9]: 42 nM
- EC50 [16]: 36 nM
- EC50 [17]: 36 nM
- EC50 [18]: 36 nM

Compound: COc1ccc(S(=O)(=O)N(C[C@@H]2CCC(=O)N2)C[C@@H](O)[C@H](Cc2ccccc2)NC(=O)O[C@@H]2C[C@@H]3CCO[C@@H]3C2)cc1
- Ki [10]: 0.31 nM
- IC50 [11]: 230 nM

Compound: COc1ccc(S(=O)(=O)N(C[C@@H]2CCC(=O)N2)C[C@@H](O)[C@H](Cc2ccccc2)NC(=O)O[C@H]2CO[C@H]3OCC[C@H]32)cc1
- Ki [10]: 0.85 nM
- IC50 [11]: 480 nM

Compound: COc1ccc(S(=O)(=O)N(C[C@H]2CCC(=O)N2)C[C@@H](O)[C@H](Cc2ccccc2)NC(=O)O[C@H]2CO[C@H]3OCC[C@H]32)cc1
- Ki [10]: 0.12 nM
- IC50 [11]: 250 nM

Compound: Nc1ccc(S(=O)(=O)N(C[C@H]2COC(=O)N2)C[C@@H](O)[C@H](Cc2ccccc2)NC(=O)O[C@H]2CO[C@H]3OCC[C@H]32)cc1
- Ki [10]: 0.24 nM
- IC50 [11]: > 1000 nM

Compound: Nc1ccc(S(=O)(=O)N(C[C@@H]2CCC(=O)N2)C[C@@H](O)[C@H](Cc2ccccc2)NC(=O)O[C@@H]2C[C@@H]3CCO[C@@H]3C2)cc1
- Ki [10]: 1.27 nM
- IC50 [11]: > 1000 nM

Compound: COc1ccc(S(=O)(=O)N(C[C@@H]2COC(=O)N2)C[C@@H](O)[C@H](Cc2ccccc2)NC(=O)O[C@H]2CO[C@H]3OCC[C@H]32)cc1
- Ki [10]: 0.28 nM
- IC50 [11]: 480 nM

Compound: CC(C)(C)NC(=O)[C@@H]1CN(Cc2cccnc2)CCN1C[C@@H](O)C[C@@H](Cc1ccccc1)C(=O)N[C@H]1c2ccccc2C[C@H]1O.O
- EC50 [1]: > 1000 nM
- Ratio EC50 [2]: 10
- Ratio EC50 [3]: >36
- EC50 [4]: 290 nM
- EC50 [5]: > 1000 nM
- EC50 [6]: 28 nM
- Ratio EC50 [7]: >36
- Ratio EC50 [8]: >36
- EC50 [9]: > 1000 nM
